How the values were obtained:
[1] = test system: Spleen; test: Biodistribution in ddY mouse spleen at 0.1 to 0.4 uCi, iv after 2 mins by gamma counting; format: ADME, organism-based; conditions: in vivo
Outline: (§1)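 [125I]ligand (0.1–0.4 µCi) in 100 µL PBS (pH 7.4) containing 30 µL DMSO, injected into the tail vein of ddY mice (5 weeks, 22–25 g). Mice sacrificed at 2, 10, 30 and 60 min. Organs removed, weighed and gamma-counted. Values are % injected dose per gram, except stomach as % dose per organ. Mean (SD) of 3–6 mice per time point.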

[2] = test system: Kidney; test: Biodistribution in ddY mouse kidney at 0.1 to 0.4 uCi, iv after 60 mins by gamma counting; format: ADME, organism-based; conditions: in vivo, 1 h; outline: as §1
[3] = test system: Brain; test: Biodistribution in ddY mouse brain at 0.1 to 0.4 uCi, iv after 30 mins by gamma counting; format: ADME, organism-based; conditions: in vivo, 0.5 h; outline: as §1
[4] = test system: Blood; test: Biodistribution in ddY mouse blood at 0.1 to 0.4 uCi, iv after 10 mins by gamma counting; format: ADME, organism-based; conditions: in vivo; outline: as §1
[5] = test system: Intestine; test: Biodistribution in ddY mouse intestine at 0.1 to 0.4 uCi, iv after 2 mins by gamma counting; format: ADME, organism-based; conditions: in vivo; outline: as §1
[6] = test system: Liver; test: Biodistribution in ddY mouse liver at 0.1 to 0.4 uCi, iv after 60 mins by gamma counting; format: ADME, organism-based; conditions: in vivo, 1 h; outline: as §1
[7] = test system: Intestine; test: Biodistribution in ddY mouse intestine at 0.1 to 0.4 uCi, iv after 30 mins by gamma counting; format: ADME, organism-based; conditions: in vivo, 0.5 h; outline: as §1
[8] = test system: Spleen; test: Biodistribution in ddY mouse spleen at 0.1 to 0.4 uCi, iv after 10 mins by gamma counting; format: ADME, organism-based; conditions: in vivo; outline: as §1
[9] = test system: Brain; test: Biodistribution in ddY mouse brain at 0.1 to 0.4 uCi, iv after 2 mins by gamma counting; format: ADME, organism-based; conditions: in vivo; outline: as §1
[10] = test system: Stomach; test: Biodistribution in ddY mouse stomach assessed per organ at 0.1 to 0.4 uCi, iv after 60 mins by gamma counting; format: ADME, organism-based; conditions: in vivo, 1 h; outline: as §1
[11] = test system: Liver; test: Biodistribution in ddY mouse liver at 0.1 to 0.4 uCi, iv after 30 mins by gamma counting; format: ADME, organism-based; conditions: in vivo, 0.5 h; outline: as §1
[12] = test system: Intestine; test: Biodistribution in ddY mouse intestine at 0.1 to 0.4 uCi, iv after 60 mins by gamma counting; format: ADME, organism-based; conditions: in vivo, 1 h; outline: as §1
[13] = test system: Kidney; test: Biodistribution in ddY mouse kidney at 0.1 to 0.4 uCi, iv after 30 mins by gamma counting; format: ADME, organism-based; conditions: in vivo, 0.5 h; outline: as §1
[14] = test system: Heart; test: Biodistribution in ddY mouse heart at 0.1 to 0.4 uCi, iv after 10 mins by gamma counting; format: ADME, organism-based; conditions: in vivo; outline: as §1
[15] = test system: Blood; test: Biodistribution in ddY mouse blood at 0.1 to 0.4 uCi, iv after 2 mins by gamma counting; format: ADME, organism-based; conditions: in vivo; outline: as §1
[16] = test system: Lung; test: Biodistribution in ddY mouse lung at 0.1 to 0.4 uCi, iv after 60 mins by gamma counting; format: ADME, organism-based; conditions: in vivo, 1 h; outline: as §1
[17] = test system: Lung; test: Biodistribution in ddY mouse lung at 0.1 to 0.4 uCi, iv after 2 mins by gamma counting; format: ADME, organism-based; conditions: in vivo; outline: as §1
[18] = test system: Intestine; test: Biodistribution in ddY mouse intestine at 0.1 to 0.4 uCi, iv after 10 mins by gamma counting; format: ADME, organism-based; conditions: in vivo; outline: as §1
[19] = test system: Brain; test: Biodistribution in ddY mouse brain at 0.1 to 0.4 uCi, iv after 60 mins by gamma counting; format: ADME, organism-based; conditions: in vivo, 1 h; outline: as §1
[20] = test system: Stomach; test: Biodistribution in ddY mouse stomach assessed per organ at 0.1 to 0.4 uCi, iv after 10 mins by gamma counting; format: ADME, organism-based; conditions: in vivo; outline: as §1
[21] = test system: Pancreas; test: Biodistribution in ddY mouse pancreas at 0.1 to 0.4 uCi, iv after 60 mins by gamma counting; format: ADME, organism-based; conditions: in vivo, 1 h; outline: as §1
[22] = test system: Liver; test: Biodistribution in ddY mouse liver at 0.1 to 0.4 uCi, iv after 2 mins by gamma counting; format: ADME, organism-based; conditions: in vivo; outline: as §1
[23] = test system: Heart; test: Biodistribution in ddY mouse heart at 0.1 to 0.4 uCi, iv after 2 mins by gamma counting; format: ADME, organism-based; conditions: in vivo; outline: as §1
[24] = test system: Brain; test: Biodistribution in ddY mouse brain at 0.1 to 0.4 uCi, iv after 10 mins by gamma counting; format: ADME, organism-based; conditions: in vivo; outline: as §1
[25] = test system: Kidney; test: Biodistribution in ddY mouse kidney at 0.1 to 0.4 uCi, iv after 10 mins by gamma counting; format: ADME, organism-based; conditions: in vivo; outline: as §1
[26] = test system: Stomach; test: Biodistribution in ddY mouse stomach assessed per organ at 0.1 to 0.4 uCi, iv after 2 mins by gamma counting; format: ADME, organism-based; conditions: in vivo; outline: as §1
[27] = test system: Spleen; test: Biodistribution in ddY mouse spleen at 0.1 to 0.4 uCi, iv after 30 mins by gamma counting; format: ADME, organism-based; conditions: in vivo, 0.5 h; outline: as §1
[28] = test system: Pancreas; test: Biodistribution in ddY mouse pancreas at 0.1 to 0.4 uCi, iv after 2 mins by gamma counting; format: ADME, organism-based; conditions: in vivo; outline: as §1
[29] = test system: Liver; test: Biodistribution in ddY mouse liver at 0.1 to 0.4 uCi, iv after 10 mins by gamma counting; format: ADME, organism-based; conditions: in vivo; outline: as §1
[30] = test system: Pancreas; test: Biodistribution in ddY mouse pancreas at 0.1 to 0.4 uCi, iv after 30 mins by gamma counting; format: ADME, organism-based; conditions: in vivo, 0.5 h; outline: as §1
[31] = test system: Blood; test: Biodistribution in ddY mouse blood at 0.1 to 0.4 uCi, iv after 30 mins by gamma counting; format: ADME, organism-based; conditions: in vivo, 0.5 h; outline: as §1
[32] = test system: Heart; test: Biodistribution in ddY mouse heart at 0.1 to 0.4 uCi, iv after 60 mins by gamma counting; format: ADME, organism-based; conditions: in vivo, 1 h; outline: as §1
[33] = test system: Stomach; test: Biodistribution in ddY mouse stomach assessed per organ at 0.1 to 0.4 uCi, iv after 30 mins by gamma counting; format: ADME, organism-based; conditions: in vivo, 0.5 h; outline: as §1
[34] = test system: Pancreas; test: Biodistribution in ddY mouse pancreas at 0.1 to 0.4 uCi, iv after 10 mins by gamma counting; format: ADME, organism-based; conditions: in vivo; outline: as §1
[35] = test system: Kidney; test: Biodistribution in ddY mouse kidney at 0.1 to 0.4 uCi, iv after 2 mins by gamma counting; format: ADME, organism-based; conditions: in vivo; outline: as §1
[36] = test system: Spleen; test: Biodistribution in ddY mouse spleen at 0.1 to 0.4 uCi, iv after 60 mins by gamma counting; format: ADME, organism-based; conditions: in vivo, 1 h; outline: as §1
[37] = test system: Blood; test: Biodistribution in ddY mouse blood at 0.1 to 0.4 uCi, iv after 60 mins by gamma counting; format: ADME, organism-based; conditions: in vivo, 1 h; outline: as §1
[38] = test system: Lung; test: Biodistribution in ddY mouse lung at 0.1 to 0.4 uCi, iv after 30 mins by gamma counting; format: ADME, organism-based; conditions: in vivo, 0.5 h; outline: as §1
[39] = test system: Heart; test: Biodistribution in ddY mouse heart at 0.1 to 0.4 uCi, iv after 30 mins by gamma counting; format: ADME, organism-based; conditions: in vivo, 0.5 h; outline: as §1
[40] = n-octanol-sodium phosphate buffer partition co-efficient, log D of the compound at pH 7.4 by shake flask method; format: physicochemical
Outline: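 Shake-flask partition between n-octanol and sodium phosphate buffer, pH 7.4, shaken 10 min at room temperature, then centrifuged. Weighed 0.5 mL samples of each layer counted. log D from the ratio of cpm per gram of octanol to cpm per gram of buffer; n = 3.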

[41] = test system: Lung; test: Biodistribution in ddY mouse lung at 0.1 to 0.4 uCi, iv after 10 mins by gamma counting; format: ADME, organism-based; conditions: in vivo; outline: as §1

**Q.** Which Drug uptake [1] does the source give for COc1c2ccc([125I])cc2nc2ccc(N(C)C)cc12 here?
**A.** Its Drug uptake is 5.09 % ID/g.

**Q.** What about the Drug uptake [2] of the same compound?
**A.** The Drug uptake was 4.81 % ID/g.

**Q.** What about the Drug uptake [3] of the same compound?
**A.** The Drug uptake was 1.6 % ID/g.

**Q.** And the Drug uptake [4]?
**A.** The Drug uptake was 7 % ID/g.

**Q.** What about the Drug uptake [5] of the same compound?
**A.** The Drug uptake was 1.86 % ID/g.

**Q.** What about the Drug uptake [6] of the same compound?
**A.** The Drug uptake was 10.79 % ID/g.

**Q.** And the Drug uptake [7]?
**A.** The Drug uptake was 17.49 % ID/g.

**Q.** And the Drug uptake [8]?
**A.** The Drug uptake was 4.07 % ID/g.

**Q.** And the Drug uptake [9]?
**A.** Its Drug uptake is 2.09 % ID/g.

**Q.** What about the Drug uptake [10] of the same compound?
**A.** Its Drug uptake is 4.33 %ID.

**Q.** What about the Drug uptake [11] of the same compound?
**A.** The Drug uptake was 18.54 % ID/g.

**Q.** What about the Drug uptake [12] of the same compound?
**A.** The Drug uptake was 11.2 % ID/g.

**Q.** What about the Drug uptake [13] of the same compound?
**A.** The Drug uptake was 10.72 % ID/g.

**Q.** And the Drug uptake [14]?
**A.** The Drug uptake was 3.78 % ID/g.

**Q.** And the Drug uptake [15]?
**A.** The Drug uptake was 8.34 % ID/g.

**Q.** What about the Drug uptake [16] of the same compound?
**A.** The Drug uptake was 3.87 % ID/g.

**Q.** And the Drug uptake [17]?
**A.** The Drug uptake was 7.17 % ID/g.

**Q.** And the Drug uptake [18]?
**A.** The Drug uptake was 14.19 % ID/g.

**Q.** What about the Drug uptake [19] of the same compound?
**A.** The Drug uptake was 0.71 % ID/g.

**Q.** And the Drug uptake [20]?
**A.** The Drug uptake was 5.1 %ID.

**Q.** What about the Drug uptake [21] of the same compound?
**A.** Its Drug uptake is 1.14 % ID/g.

**Q.** And the Drug uptake [22]?
**A.** Its Drug uptake is 20.78 % ID/g.

**Q.** What about the Drug uptake [23] of the same compound?
**A.** Its Drug uptake is 5.83 % ID/g.

**Q.** And the Drug uptake [24]?
**A.** Its Drug uptake is 1.96 % ID/g.

**Q.** What about the Drug uptake [25] of the same compound?
**A.** Its Drug uptake is 8.99 % ID/g.

**Q.** And the Drug uptake [26]?
**A.** The Drug uptake was 1.83 %ID.

**Q.** And the Drug uptake [27]?
**A.** The Drug uptake was 5.4 % ID/g.

**Q.** What about the Drug uptake [28] of the same compound?
**A.** Its Drug uptake is 4.11 % ID/g.

**Q.** And the Drug uptake [29]?
**A.** The Drug uptake was 20.71 % ID/g.

**Q.** What about the Drug uptake [30] of the same compound?
**A.** Its Drug uptake is 2.29 % ID/g.

**Q.** What about the Drug uptake [31] of the same compound?
**A.** The Drug uptake was 6.52 % ID/g.

**Q.** What about the Drug uptake [32] of the same compound?
**A.** The Drug uptake was 2.38 % ID/g.

**Q.** What about the Drug uptake [33] of the same compound?
**A.** The Drug uptake was 4.2 %ID.

**Q.** And the Drug uptake [34]?
**A.** The Drug uptake was 2.47 % ID/g.

**Q.** What about the Drug uptake [35] of the same compound?
**A.** The Drug uptake was 10.94 % ID/g.

**Q.** What about the Drug uptake [36] of the same compound?
**A.** The Drug uptake was 2.43 % ID/g.

**Q.** What about the Drug uptake [37] of the same compound?
**A.** The Drug uptake was 5.17 % ID/g.

**Q.** And the Drug uptake [38]?
**A.** The Drug uptake was 6.67 % ID/g.

**Q.** And the Drug uptake [39]?
**A.** The Drug uptake was 4.09 % ID/g.

**Q.** What about the logD [40] of the same compound?
**A.** The logD was 1.81.

**Q.** And the Drug uptake [41]?
**A.** Its Drug uptake is 6.66 % ID/g.

Source: ChEMBL document CHEMBL2321753, “Synthesis and biological evaluation of radioiodinated quinacrine-based derivatives for SPECT imaging of Aβ plaques” (Eur J Med Chem, 2013)
